In paper PMC10582670 (Clinical and Translational Science, 2023):
Several values for one entry are separate records, joined by “and”; a condition that tells them apart may be missing. Identical values can stand only once.

Test system: healthy volunteers
Experiment: Safety and tolerability
Type: in vivo, human
Summary of the method: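 Healthy volunteers aged 18–55 y, BMI 18–30 kg/m², randomised double-blind 8:2 to once-daily oral drug or placebo for up to 14 days, with follow-up visits on days 21 and 42. Treatment-emergent AEs coded with MedDRA 23.1 and graded with the WHO toxicity scale, alongside ECGs, laboratory tests and vital signs. The safety population was all subjects receiving at least one dose.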

[1] = SAD (fasted) All GDC-8264, n = 28

**Q.** Which results are given for `O=C(c1nc2n(n1)[C@H](c1ccccc1)C[C@@H]2F)C1CC1` [GDC‐8264]?
**A.** No. of TEAEs (SAD (fasted) 75 mg, n = 5): 8; No. of deaths (SAD (fasted) 75 mg, n = 5): 0 no. of subjects (%); No. of subjects with at least one Related TEAE (SAD (fasted) 75 mg, n = 5): 1 (20.0) no. of subjects (%); No. of subjects with at least one Serious TEAE (SAD (fasted) 75 mg, n = 5): 0 no. of subjects (%); No. of subjects with at least one TEAE (SAD (fasted) 75 mg, n = 5): 3 (60.0) no. of subjects (%); No. of subjects withdrawn from study due to a TEAE (SAD (fasted) 75 mg, n = 5): 0 no. of subjects (%); TEAE Abdominal pain (SAD (fasted) 75 mg, n = 5): 0 no. of subjects (%); TEAE Back pain (SAD (fasted) 75 mg, n = 5): 1 (20.0) no. of subjects (%); TEAE Catheter site pain (SAD (fasted) 75 mg, n = 5): 0 no. of subjects (%); TEAE Dermatitis contact (SAD (fasted) 75 mg, n = 5): 2 (40.0) no. of subjects (%); TEAE Diarrhea (SAD (fasted) 75 mg, n = 5): 0 no. of subjects (%); TEAE Dizziness (SAD (fasted) 75 mg, n = 5): 0 no. of subjects (%); TEAE Dyspepsia (SAD (fasted) 75 mg, n = 5): 0 no. of subjects (%); TEAE Gastrointestinal sounds abnormal (SAD (fasted) 75 mg, n = 5): 1 (20.0) no. of subjects (%); TEAE Gingivitis (SAD (fasted) 75 mg, n = 5): 0 no. of subjects (%); TEAE Headache (SAD (fasted) 75 mg, n = 5): 0 no. of subjects (%); TEAE Medical device site dermatitis (SAD (fasted) 75 mg, n = 5): 0 no. of subjects (%); TEAE Myalgia (SAD (fasted) 75 mg, n = 5): 1 (20.0) no. of subjects (%); TEAE Nausea (SAD (fasted) 75 mg, n = 5): 2 (40.0) no. of subjects (%); TEAE Presyncope (SAD (fasted) 75 mg, n = 5): 0 no. of subjects (%); TEAE Somnolence (SAD (fasted) 75 mg, n = 5): 0 no. of subjects (%); No. of TEAEs (SAD (fasted) 150 mg, n = 5): 6; No. of deaths (SAD (fasted) 150 mg, n = 5): 0 no. of subjects (%); No. of subjects with at least one Related TEAE (SAD (fasted) 150 mg, n = 5): 3 (60.0) no. of subjects (%); No. of subjects with at least one Serious TEAE (SAD (fasted) 150 mg, n = 5): 0 no. of subjects (%); No. of subjects with at least one TEAE (SAD (fasted) 150 mg, n = 5): 4 (80.0) no. of subjects (%); No. of subjects withdrawn from study due to a TEAE (SAD (fasted) 150 mg, n = 5): 0 no. of subjects (%); TEAE Abdominal pain (SAD (fasted) 150 mg, n = 5): 0 no. of subjects (%); TEAE Back pain (SAD (fasted) 150 mg, n = 5): 0 no. of subjects (%); TEAE Catheter site pain (SAD (fasted) 150 mg, n = 5): 0 no. of subjects (%); TEAE Dermatitis contact (SAD (fasted) 150 mg, n = 5): 1 (20.0) no. of subjects (%); TEAE Diarrhea (SAD (fasted) 150 mg, n = 5): 0 no. of subjects (%); TEAE Dizziness (SAD (fasted) 150 mg, n = 5): 0 no. of subjects (%); TEAE Dyspepsia (SAD (fasted) 150 mg, n = 5): 0 no. of subjects (%); TEAE Gastrointestinal sounds abnormal (SAD (fasted) 150 mg, n = 5): 1 (20.0) no. of subjects (%); TEAE Gingivitis (SAD (fasted) 150 mg, n = 5): 0 no. of subjects (%); TEAE Headache (SAD (fasted) 150 mg, n = 5): 1 (20.0) no. of subjects (%); TEAE Medical device site dermatitis (SAD (fasted) 150 mg, n = 5): 0 no. of subjects (%); TEAE Myalgia (SAD (fasted) 150 mg, n = 5): 0 no. of subjects (%); TEAE Nausea (SAD (fasted) 150 mg, n = 5): 1 (20.0) no. of subjects (%); TEAE Presyncope (SAD (fasted) 150 mg, n = 5): 0 no. of subjects (%); TEAE Somnolence (SAD (fasted) 150 mg, n = 5): 0 no. of subjects (%); No. of TEAEs (SAD (fasted) 225 mg, n = 6): 7; No. of deaths (SAD (fasted) 225 mg, n = 6): 0 no. of subjects (%); No. of subjects with at least one Related TEAE (SAD (fasted) 225 mg, n = 6): 0 no. of subjects (%); No. of subjects with at least one Serious TEAE (SAD (fasted) 225 mg, n = 6): 0 no. of subjects (%); No. of subjects with at least one TEAE (SAD (fasted) 225 mg, n = 6): 3 (50.0) no. of subjects (%); No. of subjects withdrawn from study due to a TEAE (SAD (fasted) 225 mg, n = 6): 0 no. of subjects (%); TEAE Abdominal pain (SAD (fasted) 225 mg, n = 6): 0 no. of subjects (%); TEAE Back pain (SAD (fasted) 225 mg, n = 6): 0 no. of subjects (%); TEAE Catheter site pain (SAD (fasted) 225 mg, n = 6): 0 no. of subjects (%); TEAE Dermatitis contact (SAD (fasted) 225 mg, n = 6): 0 no. of subjects (%); TEAE Diarrhea (SAD (fasted) 225 mg, n = 6): 0 no. of subjects (%); TEAE Dizziness (SAD (fasted) 225 mg, n = 6): 0 no. of subjects (%); TEAE Dyspepsia (SAD (fasted) 225 mg, n = 6): 0 no. of subjects (%); TEAE Gastrointestinal sounds abnormal (SAD (fasted) 225 mg, n = 6): 0 no. of subjects (%); TEAE Gingivitis (SAD (fasted) 225 mg, n = 6): 0 no. of subjects (%); TEAE Headache (SAD (fasted) 225 mg, n = 6): 0 no. of subjects (%); TEAE Medical device site dermatitis (SAD (fasted) 225 mg, n = 6): 2 (33.3) no. of subjects (%); TEAE Myalgia (SAD (fasted) 225 mg, n = 6): 1 (16.7) no. of subjects (%); TEAE Nausea (SAD (fasted) 225 mg, n = 6): 0 no. of subjects (%); TEAE Presyncope (SAD (fasted) 225 mg, n = 6): 1 (16.7) no. of subjects (%); TEAE Somnolence (SAD (fasted) 225 mg, n = 6): 0 no. of subjects (%); No. of TEAEs [1]: 33; No. of deaths [1]: 0 no. of subjects (%); No. of subjects with at least one Related TEAE [1]: 4 (14.3) no. of subjects (%); No. of subjects with at least one Serious TEAE [1]: 0 no. of subjects (%); No. of subjects with at least one TEAE [1]: 19 no. of subjects (%) and 19 (67.9) no. of subjects (%); No. of subjects withdrawn from study due to a TEAE [1]: 0 no. of subjects (%); TEAE Abdominal pain [1]: 2 (7.1) no. of subjects (%); TEAE Back pain [1]: 1 (3.6) no. of subjects (%); TEAE Catheter site pain [1]: 1 (3.6) no. of subjects (%); TEAE Dermatitis contact [1]: 4 (14.3) no. of subjects (%); TEAE Diarrhea [1]: 0 no. of subjects (%); TEAE Dyspepsia [1]: 1 (3.6) no. of subjects (%); TEAE Gastrointestinal sounds abnormal [1]: 2 (7.1) no. of subjects (%); TEAE Gingivitis [1]: 0 no. of subjects (%); TEAE Headache [1]: 4 (14.3) no. of subjects (%); TEAE Medical device site dermatitis [1]: 2 (7.1) no. of subjects (%); TEAE Myalgia [1]: 2 (7.1) no. of subjects (%); TEAE Nausea [1]: 3 (10.7) no. of subjects (%); TEAE Presyncope [1]: 2 (7.1) no. of subjects (%); TEAE Somnolence [1]: 0 no. of subjects (%); No. of TEAEs (SAD (high fat) 75 mg, n = 5): 4; No. of deaths (SAD (high fat) 75 mg, n = 5): 0 no. of subjects (%); No. of subjects with at least one Related TEAE (SAD (high fat) 75 mg, n = 5): 0 no. of subjects (%); No. of subjects with at least one Serious TEAE (SAD (high fat) 75 mg, n = 5): 0 no. of subjects (%); No. of subjects with at least one TEAE (SAD (high fat) 75 mg, n = 5): 2 (40.0) no. of subjects (%); No. of subjects withdrawn from study due to a TEAE (SAD (high fat) 75 mg, n = 5): 0 no. of subjects (%); TEAE Abdominal pain (SAD (high fat) 75 mg, n = 5): 0 no. of subjects (%); TEAE Back pain (SAD (high fat) 75 mg, n = 5): 0 no. of subjects (%); TEAE Catheter site pain (SAD (high fat) 75 mg, n = 5): 0 no. of subjects (%); TEAE Dermatitis contact (SAD (high fat) 75 mg, n = 5): 1 (20.0) no. of subjects (%); TEAE Diarrhea (SAD (high fat) 75 mg, n = 5): 0 no. of subjects (%); TEAE Dizziness (SAD (high fat) 75 mg, n = 5): 0 no. of subjects (%); TEAE Dyspepsia (SAD (high fat) 75 mg, n = 5): 0 no. of subjects (%); TEAE Gastrointestinal sounds abnormal (SAD (high fat) 75 mg, n = 5): 0 no. of subjects (%); TEAE Gingivitis (SAD (high fat) 75 mg, n = 5): 0 no. of subjects (%); TEAE Headache (SAD (high fat) 75 mg, n = 5): 1 (20.0) no. of subjects (%); TEAE Medical device site dermatitis (SAD (high fat) 75 mg, n = 5): 0 no. of subjects (%); TEAE Myalgia (SAD (high fat) 75 mg, n = 5): 0 no. of subjects (%); TEAE Nausea (SAD (high fat) 75 mg, n = 5): 1 (20.0) no. of subjects (%); TEAE Presyncope (SAD (high fat) 75 mg, n = 5): 0 no. of subjects (%); TEAE Somnolence (SAD (high fat) 75 mg, n = 5): 0 no. of subjects (%); changes in clinical laboratory results, vital signs, ECGs, or physical examinations (SAD and MAD stages): no significant changes; severity of adverse events in GDC-8264-treated subjects (both stages (SAD and MAD)): mild
